The array DNA melting data of Ke et al. (doi:10.1101/2024.01.08.574731)

Assays:
[1] = melting temperature; fluorescence melt of hairpins on a sequencing array, two-state fit, raised by 9.35 °C to match UV melts; conditions: sodium 0.088 M
Summary of the method: (§1)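 In 50 mM Na-HEPES pH 8.0 containing 25 mM NaCl, hairpins from the library on a sequenced MiSeq flow cell were imaged for Cy3 fluorescence at 2.5 °C steps up to 60 °C, with Cy3 and quencher oligos annealed. After normalisation to pre-quench Cy3 and to control constructs, two-state fits with bootstrapping gave melting temperature and folding enthalpy. Four replicates were combined by inverse-variance weighting, and fitted temperatures were shifted up by 9.35 °C to match UV melts.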

[2] = folding enthalpy; higher = less favourable; fluorescence melt of hairpins on a sequencing array, two-state fit; conditions: sodium 0.088 M
Summary of the method: as §1

| Sequence | Tm [1] | folding enthalpy [2] |
| --- | --- | --- |
| GGCTCTGGAAACAAAGCC ((((.((....)).)))) | 38 °C | -29.9 kcal/mol |
| GGCTGACCGAAAGGTGCC (((..(((....)))))) | 52.4 °C | -24.7 kcal/mol |
| GGCTGACGAAAGTCGCC (((.(((....)))))) | 59.6 °C | -28.9 kcal/mol |
| GGCTGAGGAAACTCGGTC (.(.(((....))).).) | 40.8 °C | -25 kcal/mol |
| GGCTGCACGAAAGTGGCC (((..(((....)))))) | 49 °C | -20 kcal/mol |
| GGCTGCCGAAAGGCGCC (((.(((....)))))) | 68.3 °C | -18.9 kcal/mol |
| GGCTGCGAAAGCATAGCC ((((((....)))..))) | 57.1 °C | -35.5 kcal/mol |
| GGCTGCGCGAAAGCGGCC (((..(((....)))))) | 60.3 °C | -19.2 kcal/mol |
| GGCTGCTCGAAAGAGGCC (((..(((....)))))) | 43.8 °C | -19.7 kcal/mol |
| GGCTGGAAACAGCC (((((....))))) | 67.5 °C | -30.9 kcal/mol |
| GGCTGGGGAAACCCAACC ((.((((....)))).)) | 45.8 °C | -27 kcal/mol |
| GGCTGGGGAAACCTGGCC (((..((....))..))) | 51.7 °C | -30.6 kcal/mol |
| GGCTGTACGAAAGTAGCC (((..(((....)))))) | 51.1 °C | -27.5 kcal/mol |
| GGCTGTGGAAACACGGCC (((.(((....))).))) | 60.8 °C | -46.6 kcal/mol |
| GGCTTACGAAAGTAGGCC (((.(((....))).))) | 60.1 °C | -43.6 kcal/mol |
| GGCTTAGGAAACTAGGCC (((.(((....))).))) | 48.7 °C | -31.3 kcal/mol |
| GGCTTCGAAAGAAAAGCC ((((((....)))..))) | 46.6 °C | -28 kcal/mol |
| GGCTTCGAAAGAAATGCC ((((((....)))..))) | 38.5 °C | -25.3 kcal/mol |
| GGCTTCGAAAGAATCGCC ((((((....)))..))) | 35.8 °C | -27.7 kcal/mol |
| GGCTTCGAAAGAATGGCC ((((((....)))..))) | 42.2 °C | -25.2 kcal/mol |
| GGCTTCGGAAACGGAGCC ((((.((....)).)))) | 59.1 °C | -42.2 kcal/mol |
| GGCTTGACGAAAGTCGCC (((..(((....)))))) | 55.2 °C | -14.5 kcal/mol |
| GGCTTGGGAAACCAGGTC (.(.(((....))).).) | 37 °C | -23.2 kcal/mol |

| Sequence | Tm [1] | folding enthalpy [2] |
| --- | --- | --- |
| GGCTTGTCGAAAGACGCC (((..(((....)))))) | 49.9 °C | -18.5 kcal/mol |
| GGCTTTCGAAAGAACGCC (((.(((....))).))) | 50.2 °C | -39.3 kcal/mol |
| GGCTTTGGAAACAAGGTC (.(.(((....))).).) | 32.2 °C | -13.9 kcal/mol |
| GGCTTTGGAAACAGAGTC (.((.((....)).)).) | 29.3 °C | -10.1 kcal/mol |
| GGGAAAACGAAAGTTCCC (((..(((....)))))) | 43.5 °C | -27.1 kcal/mol |
| GGGAAACGAAAGTTCCC (((.(((....)))))) | 53.4 °C | -28 kcal/mol |
| GGGAAAGCGAAAGCTCCC (((..(((....)))))) | 51.8 °C | -20.9 kcal/mol |
| GGGAACACGAAAGTGCCC (((..(((....)))))) | 45 °C | -19.8 kcal/mol |
| GGGAACCGAAAGGTACCC (((.(((....))).))) | 58.6 °C | -34.5 kcal/mol |
| GGGAACGAAAGTTCACCC ((((((....)))..))) | 51.6 °C | -20.7 kcal/mol |
| GGGAACGAAAGTTCTCCC ((((((....)))..))) | 45 °C | -14.7 kcal/mol |
| GGGAACGGAAACGTCCCC (((.(((....))).))) | 50.2 °C | -30.7 kcal/mol |
| GGGAAGCCGAAAGGCCCC (((..(((....)))))) | 50.6 °C | -16.3 kcal/mol |
| GGGAAGGCGAAAGCCCCC (((..(((....)))))) | 48.1 °C | -14 kcal/mol |
| GGGAATGGAAACATTTCC ((.((((....)))).)) | 45.1 °C | -32 kcal/mol |
| GGGACCCGAAAGGGCCC (((.(((....)))))) | 66 °C | -19 kcal/mol |
| GGGACCGAAAGGTACCCC ((((((....)))..))) | 61.3 °C | -12.5 kcal/mol |
| GGGACCGAAAGGTAGCCC ((((((....)))..))) | 43.2 °C | -16 kcal/mol |
| GGGACCGAAAGGTGCCCC ((((((....)))..))) | 57.6 °C | -13.5 kcal/mol |
| GGGACCGAAAGGTGTCCC ((((((....)))..))) | 51.3 °C | -23.4 kcal/mol |
| GGGACCGGAAACAGTCCC (((((.(....).))))) | 49.4 °C | -34.5 kcal/mol |
| GGGACGACGAAAGTCCCC (((..(((....)))))) | 49.2 °C | -15.2 kcal/mol |
| GGGACTCGAAAGAGACCC (((.(((....))).))) | 59.5 °C | -39.2 kcal/mol |

| Sequence | Tm [1] | folding enthalpy [2] |
| --- | --- | --- |
| GGGAGAGCGAAAGCTCCC (((..(((....)))))) | 53.7 °C | -15.8 kcal/mol |
| GGGAGATCGAAAGATCCC (((..(((....)))))) | 49.8 °C | -14.5 kcal/mol |
| GGGAGCGAAAGCTACCC ((((((....))).))) | 62.8 °C | -15.7 kcal/mol |
| GGGAGCGAAAGCTGGCCC ((((((....)))..))) | 39.8 °C | -14 kcal/mol |
| GGGAGCGGAAACGTTCCC ((((.((....)).)))) | 55.5 °C | -48.9 kcal/mol |
| GGGAGTGAAAACTCCC ((((((....)))))) | 65.2 °C | -34.1 kcal/mol |
| GGGAGTGGAAACACTCTC (.(((((....))))).) | 51.7 °C | -25.1 kcal/mol |
| GGGATAGGAAACTATTCC ((.((((....)))).)) | 40.7 °C | -34.3 kcal/mol |
| GGGATCCCGAAAGGGCCC (((..(((....)))))) | 45 °C | -16.4 kcal/mol |
| GGGATCGAAAGATACCC ((((((....))).))) | 51.6 °C | -21.2 kcal/mol |
| GGGATCGAAAGATATCCC ((((((....)))..))) | 39.8 °C | -25 kcal/mol |
| GGGATCGAAAGATTCCCC ((((((....)))..))) | 49.3 °C | -18.8 kcal/mol |
| GGGATCGGAAACGATCTC (.(((((....))))).) | 54.2 °C | -31.9 kcal/mol |
| GGGATCTCGAAAGAGCCC (((..(((....)))))) | 51.2 °C | -27.9 kcal/mol |
| GGGATGCGAAAGCAACCC (((.(((....))).))) | 63.6 °C | -24.4 kcal/mol |
| GGGATGGAAACATCCC ((((((....)))))) | 60.7 °C | -41.4 kcal/mol |
| GGGATGGGAAACCACCCC (((.(((....))).))) | 47.3 °C | -32 kcal/mol |
| GGGATTACGAAAGTACCC (((..(((....)))))) | 34.1 °C | -17.1 kcal/mol |
| GGGCAACGAAAGTTACCC (((.(((....))).))) | 52.2 °C | -38.9 kcal/mol |
| GGGCAACGAAAGTTCCC (((.(((....)))))) | 47.4 °C | -22.1 kcal/mol |
| GGGCAAGGAAACTTGTCC ((.((((....)))).)) | 52.3 °C | -40.7 kcal/mol |
| GGGCACCGAAAGGTCCCC (((.(((....))).))) | 54.7 °C | -17.8 kcal/mol |
| GGGCACGAAAGTGATCCC ((((((....)))..))) | 50.3 °C | -19.4 kcal/mol |

| Sequence | Tm [1] | folding enthalpy [2] |
| --- | --- | --- |
| GGGCACGAAAGTGTACCC ((((((....)))..))) | 50.3 °C | -18.4 kcal/mol |
| GGGCACTCGAAAGAGCCC (((..(((....)))))) | 50.9 °C | -31.1 kcal/mol |
| GGGCAGACGAAAGTCCCC (((..(((....)))))) | 42.9 °C | -16.8 kcal/mol |
| GGGCATGGAAACATGTCC ((.((((....)))).)) | 54.3 °C | -43.4 kcal/mol |
| GGGCCACCGAAAGGTCCC (((..(((....)))))) | 41.3 °C | -17.8 kcal/mol |
| GGGCCACGAAAGTGCCCC (((.(((....))).))) | 59.3 °C | -17.3 kcal/mol |
| GGGCCAGGAAACCGGCCC (((((.(....).))))) | 64 °C | -33.2 kcal/mol |
| GGGCCAGGAAACTGACCC (((.(((....))).))) | 50.4 °C | -40 kcal/mol |
| GGGCCCCGAAAGGGACCC (((.(((....))).))) | 69 °C | -26 kcal/mol |
| GGGCCCGAAAGGGCGCCC ((((((....)))..))) | 58.2 °C | -9.86 kcal/mol |
| GGGCCCGAAAGGGGACCC ((((((....)))..))) | 65.1 °C | -14.4 kcal/mol |
| GGGCCCGAAAGGGTGCCC ((((((....)))..))) | 60.2 °C | -15.7 kcal/mol |
| GGGCCTCGAAAGAGACCC (((.(((....))).))) | 56 °C | -43 kcal/mol |
| GGGCCTGCGAAAGCACCC (((..(((....)))))) | 50.5 °C | -9.63 kcal/mol |
| GGGCCTGGAAACGGGCCC (((((.(....).))))) | 68.9 °C | -38.7 kcal/mol |
| GGGCCTGGAAACGGGTCC ((.((.(....).)).)) | 50.9 °C | -26.3 kcal/mol |
| GGGCCTTCGAAAGAACCC (((..(((....)))))) | 30.4 °C | -7.96 kcal/mol |
| GGGCGACGAAAGTCCCCC (((.(((....))).))) | 55.7 °C | -31.2 kcal/mol |
| GGGCGAGGAAACCCACCC (((.(.(....).).))) | 30.9 °C | -16.4 kcal/mol |
| GGGCGAGGAAACTCGTCC ((.((((....)))).)) | 58.2 °C | -41.5 kcal/mol |
| GGGCGCCCGAAAGGGCCC (((..(((....)))))) | 59.5 °C | -11.5 kcal/mol |
| GGGCGCGAAAGCGGACCC ((((((....)))..))) | 61.5 °C | -12.8 kcal/mol |
